# Only some compounds are listed: those with a hit (about 2% of all), similar ones and a draw of the others.
# EBV gp42 block = blocks Epstein-Barr virus glycoprotein 42 binding; Q1HVG2; Fluorescence polarization binding assay, mP read-out; inhibition, % (tested at 21.74 µM); hit rate 0.42% among 220,000
# Runt-SMMHC FRET = Runt domain-CBFb-SMMHC interaction inhibition; Q01196+Q13951; Cerulean-Runt/Venus-CBFb-SMMHC FRET ratio 530/480, 1 h; inhibition, % at 20 µM; hit rate 0.74% among 220,000;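 active means mean inhibition across duplicate retests at 20 µM reaching about 50%, limit read from the data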;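 further: inhibitors lower the FRET ratio by blocking Runt binding to CBFb-SMMHC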
# Runt-CBFb FRET = inhibitors of human RUNX1 Runt domain binding to CBFb; inhibition, % at 20 µM; Q01196+Q13951; hit rate 0.46% among 220,000; Cerulean-Runt/Venus-CBFb FRET ratio 530/480, 1 h;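 active means inhibition over about 50% at 20 µM in the single-dose screen, limit read from the data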
#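 test system = Cerulean-tagged RUNX1 Runt domain (FRET donor) fusion protein | reagent = Venus-CBFb binding partner, 100 nM | incubation = protein complex preformed 1 h, compound exposure 1 h, room temperature, dark | detection = FRET fluorescence | read-out basis = loss of energy transfer signal | controls = 5 µM unlabeled CBFb as full-inhibition high control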
# PKD1 inh = blocks activity of human protein kinase D1; Q15139; PKD1 kinase fluorescence polarization assay; inhibition, % (test concentration not listed); hit rate 0.056% among 200,000
# RanGTP-Imp inh = disruptors of Ran-importin-beta complex formation – biochemical, FRET, CFP-Ran, YFP-importin-beta, homogeneous, primary screen; AID 2216; hit rate 1.1% among 300,000; cell-free CFP-Ran/YFP-importin-beta FRET ratio; inhibition, % (no concentration beside the values);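 active means more than half of the replicate wells show a fall in the fluorescence ratio signal beyond about 16%, limit read from the data, passing the limit was not always enough; inconclusive means exactly half of the replicate wells pass the set limit; inactive means fewer than half of replicates pass the limit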
# MEX-5 binding = C. elegans MEX-5 TCR-2 RNA binding activity; MEX-5/FITC-TCR2 RNA binding, fluorescence polarization; active compounds read low; activity score (negative = inhibition of binding), % at 10 µM; hit rate 0.38% among 300,000;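 active means inhibition past about -25% in most replicates, and total fluorescence under double the plate's negative control median, limit read from the data; inconclusive means replicates evenly split on the limit, or fluorescence at least double controls; inactive means too little inhibition in most replicates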
# A number is an active result; n = inactive; u = inconclusive; x = no result shown. Unless noted, no stated cut-off is given here; in the data, active means inhibition above about 50%; inactive means the rest.
SMILES,EBV gp42 block,Runt-SMMHC FRET,Runt-CBFb FRET,PKD1 inh,RanGTP-Imp inh,MEX-5 binding
COc1ccc(NC(=O)CN2C(=O)NC(c3ccccc3)(c3ccccc3)C2=O)cc1OC,x,x,x,x,31,n
COc1ccccc1C(=O)Nc1ccnn1C1CCN(C(C)CSC)CC1 (stereo not drawn),x,x,x,x,23,-26
Cc1ccc(S(=O)(=O)N2CCN(C(=O)c3ccc([N+](=O)[O-])cc3)C2)cc1,n,n,n,n,n,n
O=C(Nc1ccc(N2CCOCC2)cc1)Nc1ccc2nc(-c3ccco3)c(-c3ccco3)nc2c1,n,n,n,n,26,n
Cn1cc(Cl)c(C(=O)Nc2nc3ccc([N+](=O)[O-])cc3s2)n1,67,n,n,n,n,n
Fc1ccccc1N1CCN(Cc2cc(-c3ccccc3)on2)CC1,x,x,x,x,n,n
COc1ccccc1CCNS(=O)(=O)c1cc2c3c(c1)CCN3C(=O)CC2,x,x,x,x,n,n
COc1ccccc1C(=O)N1CCN(c2nc3cc(C)c(C)cc3cc2C#N)CC1,n,n,n,n,n,n
Cc1ccc(S(=O)(=O)/C(C#N)=C/c2c(N3CCC(C(N)=O)CC3)nc3ccccn3c2=O)cc1,n,n,n,n,34,n
N=c1c(C(=O)NCc2ccco2)cc2c(=O)n3ccccc3nc2n1Cc1ccccc1,n,58.1,n,n,116.5,n
O=C1C2CC=C(Cl)CC2C(=O)N1c1ncn[nH]1 (stereo not drawn),n,n,n,n,n,n
C=CCn1c(N)c(C(=O)Nc2cccc(C)c2)c2nc3ccccc3nc21,n,n,n,n,22,n
CCOC(=O)c1ccc(CC(=O)c2ccc(O)c(O)c2O)o1,n,n,n,n,n,-26.9
Oc1ccc(/C=N/Nc2cc(N3CCCC3)nc(N3CCCC3)n2)cc1,n,n,n,n,86,n
CCOC(=O)C1=C(CSc2nc3c(cc2C#N)CCC3)OC(N)=C(C#N)C1c1ccccc1 (stereo not drawn),n,n,x,n,n,n
NC(=O)c1cc2ccccc2oc1=NCc1ccccc1,n,n,n,n,n,n
CCCn1c(C)cc(C(=O)CN2C(=O)c3cccc(N)c3C2=O)c1C,n,57,n,n,x,x
Cc1cc2ccccn2c1C(=O)c1ccc(N/N=C/c2ccc(C(=O)O)cc2)c([N+](=O)[O-])c1,65,n,n,x,x,x
Cc1nn(-c2ccccc2)c(C)c1/C=N/NC(=O)c1cc(C2CC2)[nH]n1,n,n,n,n,n,n
CN1CCc2c(sc(NC(=O)CS(=O)(=O)c3ccc(F)cc3)c2C(N)=O)C1,x,x,x,x,163,n
CCCN1CC=C2C(C#N)=C(N)C(C#N)(C#N)C(c3cccc(OC)c3OC)C2C1 (stereo not drawn),75,78,94,n,104,-67
CCn1c(C)cc2c(c1=O)C(c1ccccc1Br)C(C#N)=C(N)O2 (stereo not drawn),n,n,n,n,48,n
CNC(=O)c1c(NC(=O)c2ccc(S(=O)(=O)N3CC(C)OC(C)C3)cc2)sc2c1CCN(C(C)C)C2 (stereo not drawn),x,x,x,x,62,n
Cc1ccccc1-c1cc(=O)c2c(O)cccc2o1,n,n,n,x,n,n
COc1ccccc1CNC(=O)C(=O)NCCC1CCCCN1S(=O)(=O)c1ccc(C)cc1 (stereo not drawn),x,x,x,x,n,n
SMILES,EBV gp42 block,Runt-SMMHC FRET,Runt-CBFb FRET,PKD1 inh,RanGTP-Imp inh,MEX-5 binding
O=C(NC(=S)NNC(=O)c1ccccc1[N+](=O)[O-])c1ccccc1,n,n,n,n,n,n
CCOC(=O)c1ccccc1NC(=O)COc1ccccc1,n,n,n,n,n,n
CC(=Nc1ccc(C)cc1C)c1sc2ccccc2c1O,n,n,n,n,42,u
CCc1c(C)nc(SCC(=O)NNC(=O)c2ccco2)[nH]c1=O,x,x,x,x,n,-37
CCN(CC)c1ccc(C=N/C(C#N)=C(\N)C#N)cc1,n,n,n,n,n,-109
COc1ccc(-c2ccc(CCC(=O)O)n2CC(C)C)cc1,n,51.2,n,n,n,n
COc1ccc(N2C(=O)C3C4C=CC(CC4)C3C2=O)c([N+](=O)[O-])c1 (stereo not drawn),n,n,n,n,n,n
CC(C)(C)c1cc(CCC(=O)NCc2ccncc2)cc(C(C)(C)C)c1O,x,x,x,x,n,n

# Compound activity as filed in PubChem BioAssay.
